Reference: ChEMBL document CHEMBL1136726, “Synthesis and characterization of iodine-123 labeled 2beta-carbomethoxy-3beta-(4'-((Z)-2-iodoethenyl)phenyl)nortropane. A ligand for in vivo imaging of serotonin transporters by single-photon-emission tomography” (J Med Chem, 2003)

Tests used:
Format in all cases: ADME, organism-based
Rattus norvegicus [1] = assay: Distribution of radioactivity in rat brain region hypothalamus 60 min after intravenous administration of iodine labeled compound in presence of reboxetine blocker in study 2; details: in vivo, 1 h
Method in brief: (§1)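 Male Sprague–Dawley rats (250–300 g), ketamine-anesthetized. Blocker (2 mg/kg) or none was given iv 15 min before tail-vein radioligand (10 µCi in 0.2 mL 10% EtOH/saline). Rats were killed at 60 min with im pentobarbital. Brain regions were dissected, weighed and gamma-counted. % dose/g was taken from decay-corrected, background-subtracted counts versus the injected dose.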

Rattus norvegicus [2] = assay: Distribution of radioactivity in rat brain pons 5 min after intravenous administration of iodine labeled compound; details: in vivo
Method in brief: (§2)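 Male Sprague–Dawley rats (225–300 g) under ketamine received 10 µCi radioligand iv (tail vein) in 10% EtOH/saline. Hypothalamus, prefrontal cortex, striatum, pons and cerebellum were dissected, weighed and gamma-counted. % injected dose/g was taken from decay-corrected counts versus diluted dose. Mean ± SE and range, n=5 (5, 30 min) or 4 (60, 120 min).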

Rattus norvegicus [3] = assay: Distribution of radioactivity in rat lung 120 min after intravenous administration of iodine labeled compound; details: in vivo, 2 h
Method in brief: (§3)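 Tail-vein injection of [123I]ZIENT (10 μCi in 0.2 mL 10% EtOH/0.9% NaCl, then 0.4 mL saline flush) into ketamine-anaesthetised male Sprague–Dawley rats (225–300 g). Animals were killed by cardiac excision at set times. Organs were excised, rinsed, blotted, weighed and gamma-counted. % dose/g was calculated against diluted aliquots of injectate. Mean ± SE, n=4–5.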

Rattus norvegicus [4] = assay: Distribution of radioactivity in rat brain hypothalamus 120 min after intravenous administration of iodine labeled compound; details: in vivo, 2 h; method in brief: as §2
Rattus norvegicus [5] = assay: Distribution of radioactivity in rat testis 5 min after intravenous administration of iodine labeled compound; details: in vivo; method in brief: as §3
Rattus norvegicus [6] = assay: Ratio of distribution of radioactivity in rat brain region striatum and cerebellum 60 min after intravenous administration of iodine labeled compound in presence of RTI-113 blocker in study 1; details: in vivo, 1 h
Rattus norvegicus [7] = assay: Distribution of radioactivity in rat lung 60 min after intravenous administration of iodine labeled compound; details: in vivo, 1 h; method in brief: as §3
Rattus norvegicus [8] = assay: Ratio of distribution of radioactivity in rat brain region striatum and cerebellum 60 min after intravenous administration of iodine labeled compound in absence of blocker in study 1; details: in vivo, 1 h
Rattus norvegicus [9] = assay: Ratio of distribution of radioactivity in rat brain region pons and cerebellum 60 min after intravenous administration of iodine labeled compound in presence of fluvoxamine blocker in study 1; details: in vivo, 1 h
Rattus norvegicus [10] = assay: Ratio of distribution of radioactivity in rat brain region pons and cerebellum 60 min after intravenous administration of iodine labeled compound in absence of blocker in study 1; details: in vivo, 1 h
Rattus norvegicus [11] = assay: Ratio of distribution of radioactivity in rat brain prefrontal cortex and cerebellum 120 min after intravenous administration of iodine labeled compound; details: in vivo, 2 h
Method in brief: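 Male Sprague–Dawley rats (225–300 g) under ketamine anaesthesia were given [123I]ZIENT (10 μCi) in 0.2 mL 10% EtOH/0.9% NaCl into the tail vein, with a saline flush. Hypothalamus, prefrontal cortex, striatum, pons and cerebellum were dissected and gamma-counted. % injected dose/g came from decay-corrected counts against the diluted injected dose, and region/cerebellum ratios were taken from these. Mean ± SE, n=4–5.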

Rattus norvegicus [12] = assay: Distribution of radioactivity in rat muscle tissue 5 min after intravenous administration of iodine labeled compound; details: in vivo; method in brief: as §3
Rattus norvegicus [13] = assay: Ratio of distribution of radioactivity in rat brain striatum and cerebellum 30 min after intravenous administration of iodine labeled compound; details: in vivo, 0.5 h
Method in brief: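 Male Sprague–Dawley rats (225–300 g), ketamine anesthesia, injected via tail vein with [123I]ZIENT (10 μCi in 0.2 mL 10% EtOH/0.9% NaCl, 0.4 mL saline flush). Killed at 5, 30, 60 or 120 min. Striatum and cerebellum dissected, weighed, γ-counted. Decay-corrected %injected dose/g taken against diluted injectate. Ratio is striatum over cerebellum. Four or five rats per time point, mean ± standard error.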

Rattus norvegicus [14] = assay: Distribution of radioactivity in rat brain region striatum 60 min after intravenous administration of iodine labeled compound in presence of RTI-113 blocker in study 1; details: in vivo, 1 h
Method in brief: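 Male Sprague–Dawley rats (250–300 g), ketamine-anaesthetised, received [123I]ZIENT (10 μCi) in 0.2 mL 10% ethanol/0.9% NaCl via the tail vein. […] Rats were killed at 60 min with pentobarbital, brain regions dissected and gamma-counted. Values are % dose/g from decay-corrected, background-subtracted counts against the diluted injected dose.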

Rattus norvegicus [15] = assay: Distribution of radioactivity in rat brain hypothalamus 30 min after intravenous administration of iodine labeled compound; details: in vivo, 0.5 h; method in brief: as §2
Rattus norvegicus [16] = assay: Ratio of distribution of radioactivity in rat brain region striatum and cerebellum 60 min after intravenous administration of iodine labeled compound in presence of fluvoxamine blocker in study 1; details: in vivo, 1 h
Rattus norvegicus [17] = assay: Distribution of radioactivity in rat brain 120 min after intravenous administration of iodine labeled compound; details: in vivo, 2 h
Rattus norvegicus [18] = assay: Distribution of radioactivity in rat brain pons 120 min after intravenous administration of iodine labeled compound; details: in vivo, 2 h; method in brief: as §2
Rattus norvegicus [19] = assay: Distribution of radioactivity in rat spleen 60 min after intravenous administration of iodine labeled compound; details: in vivo, 1 h; method in brief: as §3
Rattus norvegicus [20] = assay: Distribution of radioactivity in rat lung 5 min after intravenous administration of iodine labeled compound; details: in vivo; method in brief: as §3
Rattus norvegicus [21] = assay: Ratio of distribution of radioactivity in rat brain region pons and cerebellum 60 min after intravenous administration of iodine labeled compound in absence of blocker in study 2; details: in vivo, 1 h
Rattus norvegicus [22] = assay: Distribution of radioactivity in rat brain region cerebellum 60 min after intravenous administration of iodine labeled compound in presence of fluvoxamine blocker in study 1; details: in vivo, 1 h; method in brief: as §1

## COC(=O)[C@@H]1C2CCC(C[C@@H]1c1ccc(/C=C\I)cc1)N2 (some centres not stated)
Rattus norvegicus [1]
  Distribution (dose/g): 0.65%
Rattus norvegicus [2]
  Distribution (dose/g): 0.59%
Rattus norvegicus [3]
  Distribution (dose/g): 0.76%
Rattus norvegicus [4]
  Distribution (dose/g): 0.59%
Rattus norvegicus [5]
  Distribution (dose/g): 0.21%
Rattus norvegicus [6]
  Distribution (dose/g): 2.56%
Rattus norvegicus [7]
  Distribution (dose/g): 1.41%
Rattus norvegicus [8]
  Distribution (dose/g): 3.17%
Rattus norvegicus [9]
  Distribution (dose/g): 1.47%
Rattus norvegicus [10]
  Distribution (dose/g): 2.58%
Rattus norvegicus [11]
  Distribution (dose/g): 4.08%
Rattus norvegicus [12]
  Distribution (dose/g): 0.23%
Rattus norvegicus [13]
  Distribution (dose/g): 2.25%
Rattus norvegicus [14]
  Distribution (dose/g): 0.64%
Rattus norvegicus [15]
  Distribution (dose/g): 0.76%
Rattus norvegicus [16]
  Distribution (dose/g): 1.76%
Rattus norvegicus [17]
  Distribution (dose/g): 0.39%
Rattus norvegicus [18]
  Distribution (dose/g): 0.4%
Rattus norvegicus [19]
  Distribution (dose/g): 0.61%
Rattus norvegicus [20]
  Distribution (dose/g): 4.96%
Rattus norvegicus [21]
  Distribution (dose/g): 2.79%
Rattus norvegicus [22]
  Distribution (dose/g): 0.17%
